Key:
[1] = system: Fibroblasts; test: Cytotoxicity assay; type: cell-based; conditions: Fibroblast, 72 h, read-out: IC50 on cell viability
Outline: (§1)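 Cells grown in 0.2% gelatin-coated flasks in RPMI 1640 with 20% human serum, 2 mM glutamine, penicillin/streptomycin. Seeded at 3,000 cells/well and allowed to adhere ≥3 h (37 °C, 5% CO2), then exposed to a range of test compound concentrations for 72 h. Viability measured by CCK-8 or MTT, relative to vehicle-only cultures. Triplicate wells, ≥3 independent experiments. Apparent IC50 (concentration giving 50% viability) taken from mean dose-response curves.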

[2] = system: HUVEC; test: Cytotoxicity assay; type: cell-based; conditions: Homo sapiens, 72 h, read-out: IC50 on cell viability
Outline: as §1

[3] = system: 2H11 endothelial cells; test: Cytotoxicity assay; type: cell-based, murine; conditions: Mus musculus, Endothelial cell, 72 h, read-out: IC50 on cell viability
Outline: (§2)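 Cells maintained on uncoated flasks in RPMI 1640 with 10% FBS and 1% penicillin/streptomycin; mycoplasma-checked. Seeded at 3,000 cells/well, allowed ≥3 h adherence (37 °C, 5% CO2), then treated 72 h with graded test compound concentrations. CCK-8 or MTT colorimetric viability, expressed against vehicle-treated cultures. Triplicate wells, at least three independent runs. Apparent IC50 (concentration giving 50% viability) read from mean dose-response curves.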

[4] = system: B16F10 melanoma cells; test: Cytotoxicity assay; type: cell-based, murine; conditions: Mus musculus, B16-F10, 72 h, read-out: IC50 on cell viability
Outline: as §2

[5] = system: SCK mammary carcinoma cells; test: Cytotoxicity assay; type: cell-based, murine; conditions: Mus musculus, 72 h, read-out: IC50 on cell viability
Outline: as §2

[6] = system: FSAII fibrosarcoma cells; test: Cytotoxicity assay; type: cell-based, murine; conditions: Mus musculus, 72 h, read-out: IC50 on cell viability
Outline: as §2

[7] = system: MA148 ovarian carcinoma cells; test: Cytotoxicity assay; type: cell-based; conditions: Homo sapiens, Ovarian carcinoma cell, 72 h, read-out: IC50 on cell viability
Outline: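 3,000 cells/well, left to adhere at least 3 h at 37 °C in 5% CO2, then exposed to various test compound concentrations for 72 h. Viability read colorimetrically (CCK-8 or MTT) as percentage of vehicle-only cultures. Each experiment in triplicate, repeated ≥3 times. Apparent IC50 (concentration for 50% viability) derived from averaged dose-response curves.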

[8] = system: A549 lung carcinoma cells; test: Cytotoxicity assay; type: cell-based; conditions: Homo sapiens, A549, 72 h, read-out: IC50 on cell viability
Outline: as §2

[9] = General toxicity; type: in vivo; conditions: 10 mg/kg IP BID, comparison study (Fig. 4b)

CN(C)CCNC(=O)COc1c2cccc1Cc1cccc(c1OCC(=O)NCCN(C)C)Cc1cccc(c1OCC(=O)NCCN(C)C)Cc1cccc(c1OCC(=O)NCCN(C)C)C2 [PTX008]
IC50 [1]: 35 µM | IC50 [2]: 3 µM | IC50 [3]: > 100 µM | IC50 [4]: 80 µM | IC50 [5]: 100 µM | IC50 [6]: > 20 µM | IC50 [7]: 0.5 µM | IC50 [8]: 2 µM | body weights of mice during treatment [9]: remained constant

Source: publication PMC4242102 (Investigational new drugs, 2013)
